Laboratory results published in ChEMBL document CHEMBL4513216, “Probing the Open Global Health Chemical Diversity Library for Multistage-Active Starting Points for Next-Generation Antimalarials” (ACS Infect Dis, 2020).

Test: Toxicity liver stage against HepG2, at 10uM
Type: cell-based
Parameters: test concentration 10 uM, cell line HepG2-A16-CD81EGFP
Details: human, HepG2-A16-CD81EGFP cells; read-out: INHIBITION
How it was run: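 Uninfected HepG2-A16-CD81EGFP cells, 3 × 10^3 per well, 1536-well, plated on prespotted compound at 10 μM final, parasite-free screening media added to match infected plates; puromycin 10 μM positive, DMSO 0.5% negative; run in parallel with 48 h PbLuc assay at 37 °C, 5% CO2; viability by CellTiter-Glo luminescence, normalized to controls.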

Compound	cytotoxicity at 10 µM [%]
CCN(CC)S(=O)(=O)c1ccc2c(c1)N(Cc1ccccn1)C(=O)CS2	3.51
COCCN1CC(O)CN(C(=O)c2cccc(C(F)(F)F)c2)CC1=O (stereo unspecified)	-3.84
COC1CN(C(=O)Nc2ccccc2)CCC(=O)N(C)c2ccccc21 (stereo unspecified)	-9.69
Cc1oc(-c2nc(C#N)c(N(C)C)o2)cc1S(=O)(=O)N1CCCCCC1	-13.9
CC(C)NC(=O)Cn1cc(-c2ccccc2)ncc1=O	-9.87
O=S(=O)(NCC1CCN(c2ccccn2)CC1)c1ccccc1F	-0.549
COc1cccc(NC(=O)NCc2cnn(C)c2)c1	-1.59
Cc1cc(C(=O)NCc2c(C)nn(C)c2C)nc(N2CCOCC2)n1	0.0436
CCn1nc(C)c(CN2CCC(c3ccn[nH]3)C2)c1C (stereo unspecified)	-0.125
CC(=O)N[C@H]1CCO[C@@H](c2cccc(NC(=O)Cc3ccccc3)c2)C1	8.3
O=S(=O)(c1cn[nH]c1)N1CCCC(O)(CN2CCOCC2)CC1 (stereo unspecified)	6.61
Cn1ccnc1C(O)c1ccccc1N1CCN(CC2CCCC2)CC1 (stereo unspecified)	0.135
Cc1nc(C)c(C(=O)N2CCCC2c2nc(O)cc(C(C)C)n2)s1 (stereo unspecified)	-29.4
O=C(C1CC1)N1CCc2nc(C3CCN(C(=O)C4CC4)C3)nc(O)c2C1 (stereo unspecified)	-20.9
Cc1nc(O)cc(C2CCCN2CCO)n1 (stereo unspecified)	-14.5
CCc1nc2ccccc2c(=O)n1CC1(O)CCN(CC(=O)OC)CC1	-4.99
C=Cn1ncc(CN2C[C@@H]3C[C@@H](O)CN3C[C@H]2Cc2ccccc2)c1C	4.08
Cc1cc(-c2ccccc2C(=O)O)nc(C2CCCN(C(C)C)C2)n1 (stereo unspecified)	-4.47
CC(C)CNC(=O)c1cc(C2CC2)nc2onc(C3CCNCC3)c12	10.8
Cc1ccc(S(=O)(=O)NC(=O)CCC(F)(F)F)cc1N(C)C	-3.79
CCCS(=O)(=O)NC(=O)c1cc(C)n(-c2ccccc2)n1	-7.21
Cc1nnc(NCc2ccc(Cl)cc2)o1	3.79
CCC(NC(=O)Cn1ccc(=O)n(C)c1=O)c1ccccc1OC (stereo unspecified)	7.23

Compound	cytotoxicity at 10 µM [%]
O=C1NCCCCC1NC(=O)C1(c2cccc(C(F)(F)F)c2)CC1 (stereo unspecified)	-5.67
COCC(C)NC(=O)CCSc1ccc(F)cc1 (stereo unspecified)	1.28
CSc1ccc(CNC2(c3ccc(F)cc3)CCOCC2)cc1	-4.51
NC(=O)CN(CC(=O)NCCc1c(F)cccc1F)C1CCCC1	-8.02
N#Cc1cccc(Cl)c1NC1CCN(CC(N)=O)CC1	-5.87
CC(CNC(=O)N1CCC(CO)CC1)Cc1cccs1 (stereo unspecified)	-8.52
Cn1nc2c(cc1=O)CN(CC(=O)Nc1nccs1)CC2	7.07
Cc1cc(C)n(C2CCCN(C(=O)c3ccc(N(C)C)nn3)C2)n1 (stereo unspecified)	-9.31
O=C(c1ccoc1)N1CCCCC1c1nc[nH]n1 (stereo unspecified)	-7.03
CC(SCCS(C)(=O)=O)c1nc(Cc2ccccc2)no1 (stereo unspecified)	2.25
NCc1ccc(Oc2cccc(Cl)c2Cl)cc1	7.25
CC(=O)N(c1ccc(C)cc1)c1nc(CN2CCCC(C)C2)cs1 (stereo unspecified)	-6.71
O=C(O)c1ccnc(SCc2ccccc2)c1	-9.98
COCCNc1ccc(CNC(=O)C2COc3ccccc32)cc1 (stereo unspecified)	-13.9
O=S(=O)(NC1CCCCC12OCCO2)c1cc(Cl)cc(Cl)c1 (stereo unspecified)	11.5
CCn1nc(C)cc1C(=O)N1CCOc2ccc(OC)cc21	14.3
CC(=O)N1CCCN(C(=O)Cc2c(C)nc(C)[nH]c2=O)CC1	-8.28
COc1ccc(Br)cc1CC(=O)N1CCCC1	-2.69
CCS(=O)(=O)N1CCN(C(C)c2ccccc2OC)CC1 (stereo unspecified)	4.55
CC(Nc1ccc(CC(=O)N(C)C)cc1)C(=O)N(C)CCC#N (stereo unspecified)	1.42
CC(C)(NCC(=O)N1CCCC(C(N)=O)C1)c1ccc(Cl)cc1 (stereo unspecified)	3.36
CC(CNC(=O)c1ccccc1Oc1cccnc1)N(C)C (stereo unspecified)	-9.29
O=C(NCCO)Nc1cccc(Cl)c1SC(F)F	5.98

Compound	cytotoxicity at 10 µM [%]
O=C(NC1(c2cccc(F)c2)CCOCC1)c1cc[nH]n1	-6.83
COc1cc(C(=O)N(Cc2ccc(F)cc2)C2CC2)cc2c1OCCO2	-1.33
CC(NC(=O)NCC1(O)CCC1)c1ccc(OCC2CC2)c(F)c1 (stereo unspecified)	-4.69
CS(=O)(=O)NCCCNC(=O)c1cccc(-n2cccc2)c1	-9.86
Cn1nccc1-c1cnc2n1CCNC21CCN(C(=O)C2(C)CC2)CC1	-111
COc1ccc(CN2CCn3c(CNS(C)(=O)=O)nnc3C2)cc1	4.19
CN(C)c1nccc(NCc2cc(-c3ccco3)n[nH]2)n1	2.27
N[C@H]1CN(C(=O)Cc2ccc(Cl)c(Cl)c2)C[C@@H]1C1CC1	-14.4
Cc1cc(C)nc(NCc2cc3n(n2)CCCN(C(=O)C2CCC2)C3)n1	-120
CSCC(=O)N(C)Cc1cnn(-c2ccc(F)cc2)c1	-13.4
CCC(C(=O)N1CCN(S(=O)(=O)N2CCCC2)CC1)n1cccn1 (stereo unspecified)	-8.56
COc1ccnc(CN2CC(=O)N(c3ccc(C)cc3)CC2C)c1OC (stereo unspecified)	-10.8
CCN(Cc1ccc(C)o1)C(=O)C(C)n1ccnc1C(C)C (stereo unspecified)	7.66
CCCc1cnc(C)nc1N1CCC2(CCCO2)CC1	-13.4
CC(C)(C)c1nc(CN2CCC3(CCCO3)CCC2=O)no1 (stereo unspecified)	-4.57
CCS(=O)(=O)c1ncc(CN2CCCC2)n1CCc1ccccc1	5.35
Cc1nc(NCCSc2ccccn2)c2c(C)noc2n1	18.8
Cc1ccc(F)cc1-c1ccc(N)nc1	-143
Cc1cc(C(=O)N2C[C@H](c3ccccc3)[C@@H](N)C2)c2ccc(F)cc2n1	3.96
COc1ccc([C@@H]2CN(C(=O)CCCc3cn[nH]c3)C[C@H]2N(C)C)cc1	-2.31
CCS(=O)(=O)N1CCCC(c2nccn2Cc2cccnc2)C1 (stereo unspecified)	-2.78
CCN1CCC(CC(=O)NCCc2nc(C)c(Cl)s2)CC1	-7.43
CCC[C@H]1CN(CCS(C)(=O)=O)C[C@@H]1NC(=O)c1cc[nH]n1	2.75

Compound	cytotoxicity at 10 µM [%]
CC(C)c1nc(C(=O)N2C[C@H](C(C)C)[C@@H](N)C2)cs1	-3.73
CCn1c(CN2CCCC2)nnc1C1CCN(S(=O)(=O)CC)CC1	-4.92
CCCn1ncc(CN(Cc2ccsc2)Cc2ccco2)c1C	9.27
O=C(Cc1ccccc1C(F)(F)F)N1CCC2(CC1)OCCCC2O (stereo unspecified)	-2.62
CNC(=O)CC1CCN(Cc2nc(-c3cccc(Cl)c3)oc2C)CC1	-9.75
CNc1nc2c(c(C(=O)N3CCCC3)n1)CN(Cc1nccn1C)CC2	-8.74
CC(C)C1CN(c2ncccn2)CCC(=O)N1Cc1ccc(F)cc1 (stereo unspecified)	1.76
Cn1cc(CNc2ncnc3c2CCN(Cc2ccsc2)CC3)cn1	15.5
O=C(c1cccc(=O)[nH]1)N(Cc1ccsc1)CC1CCCO1 (stereo unspecified)	-11.5
CSCCC(NC(=O)c1nc(SC)ncc1Cl)C(=O)O (stereo unspecified)	-8.77
CC(C)Oc1ccc(CNC(=O)CN(C)S(C)(=O)=O)cc1F	-3.1
CC(Cn1ccnc1)NC(=O)N1CCN(Cc2ccncc2)CC1 (stereo unspecified)	-4.1
Cn1ncc2c(=O)[nH]c(CN3CCc4sccc4C3)nc21	-19
COC(=O)c1cccc(S(=O)(=O)NCc2cccnc2N(C)C)c1	5.68
Cc1cnn(CC2CCCCN2CCCS(=O)(=O)N(C)C)c1 (stereo unspecified)	-5.1
Cc1cnc(CN(C)C2CCN(Cc3nc4ccccc4o3)C2)o1 (stereo unspecified)	-19.4
Cc1cnn(CC2CN(CC(=O)N(C)Cc3ccccc3)CCO2)c1 (stereo unspecified)	-4.35
Cc1cnc(CN(C)C2CCN(Cc3nccn3C)C2)o1 (stereo unspecified)	-7.03
Cc1nc(C(=O)N2CCCC2c2cnn(C)c2)ccc1C#N (stereo unspecified)	-13.4
Cc1ccc(-c2nc(CN(Cc3cccs3)CC3CCCO3)no2)cc1 (stereo unspecified)	0.561
CCC(O)CN1CCN(C(=O)c2ccn(C)c(=O)c2)CC1 (stereo unspecified)	-10
CC(=O)Nc1nc(C(=O)NCc2ccc(N3CCCC3)nc2)cs1	-2.6
COc1ccc(CC(=O)N2CCCC(c3nncn3C)C2)cc1 (stereo unspecified)	-7.47

Compound	cytotoxicity at 10 µM [%]
O=C(c1ccccc1OCC1CC1)N1CCCC1Cn1cccn1 (stereo unspecified)	-6.77
O=C(c1cccn1Cc1cccs1)N1CCN(C2CC2)CC1	-10.4
CC(C(=O)N1CCCN(Cc2ccc(C#N)cc2)CC1)n1ccnc1 (stereo unspecified)	-10.9
c1coc(-c2nnc(CN3CCOC(Cn4cccn4)C3)o2)c1 (stereo unspecified)	-11
CN1CCOC(CNCc2cccc(OCc3ccccn3)c2)C1 (stereo unspecified)	-16.5
O=C(NCCN1CCCCCC1=O)c1n[nH]c(=O)c2ccccc12	-4.38
O=C1OCCN1CCc1nc(-c2cc3c4c(c2)CC(=O)N4CCC3)cs1	-7.1
OC(CN1CCOCC1)CN1CCc2c(ncn2C2CC2)C1 (stereo unspecified)	2.45
CS(=O)(=O)N1CCN(CC(O)COc2ccc(F)cc2)CC1 (stereo unspecified)	6.11
COc1ccc(C(CNC(=O)Nc2cn[nH]c2)N2CCOCC2)cc1 (stereo unspecified)	1.3
CC(CNCc1ccc(Br)cc1)Oc1ccccn1 (stereo unspecified)	5.36
CC1(C)CC(N(Cc2ccccc2)Cc2c[nH]cn2)CC(C)(C)N1	5.28
c1csc(CNCC2COCc3c(-c4ccoc4)nnn3C2)n1 (stereo unspecified)	-107
CN(C)CCOCC1CN(CC2CCOCC2)Cc2nnn(C)c21 (stereo unspecified)	3.01
O=C(N1CCCO1)[C@@]12CCO[C@@H]1CCN(C1CCCCC1)C2	-5.23
COc1c(CNCc2ccc(C(=O)NC3CC3)cc2)c(C)nn1C	3.18
Cc1ccccc1CC(C)NCc1c(C)nn(C)c1N1CCOCC1 (stereo unspecified)	-13.1
CN(C)C(=O)[C@@H]1C[C@@H]2CCN(Cc3ccc4c(c3)OCO4)C[C@@H]2O1	2.26
Cc1nc(CO[C@H]2CN(C(=O)c3ccc[nH]3)[C@@H]3COC[C@H]23)cs1	-110
